The results in this text go back to ChEMBL document CHEMBL1914368, “Imidazo[1,5-a]quinoxalines as irreversible BTK inhibitors for the treatment of rheumatoid arthritis” (Bioorg Med Chem Lett, 2011).

Data set [1] is described as follows: Inhibition of anti-IgM-stimulated human B cell proliferation assessed as [3H]thymidine incorporation preincubated for 30 mins measured after 3 days. It counts as functional, cell-based. The following applies: Homo sapiens, B-cell; read-out: IC50.
The target in data set [2] is T1, Tyrosine-protein kinase Lck (Homo sapiens, UniProt P06239). Put plainly: Inhibition of C-terminal His6-tagged human full-length LCK expressed in Sf9 cells preincubated for 60 mins measured after 60 mins by TR-FRET Assay.
Data set [3] can be described thus: AUC (0 to infinity) in mouse at 2 mg/kg, iv. It counts as ADME, organism-based. Also noted: time infinity, dose 2 mg/kg, route intravenous. To be noted: plasma.
Data set [4] is described as follows: Clearance in mouse at 2 mg/kg, iv. It counts as ADME, organism-based. Also noted: dose 2 mg/kg, route intravenous. The following applies: in vivo.
The nature of data set [5]: Volume of distribution at steady state in mouse at 2 mg/kg, iv. Format: ADME, organism-based. Also noted: dose 2 mg/kg, route intravenous. The following applies: in vivo, read-out: Vdss. The method in brief:
(§1)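 Mouse pharmacokinetics from single dosing at 2 mg/kg iv and 10 mg/kg po. The study derived AUC, T1/2, clearance, Vss, Tmax, Cmax and oral bioavailability (%F) from the paired iv and po arms.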

Data set [6] can be described thus: Tmax in mouse at 10 mg/kg, po. Also noted: dose 10 mg/kg, route oral. The following applies: in vivo. Format: ADME, organism-based. Summed up:
as §1

A short description of data set [7]: Cmax in mouse at 10 mg/kg, po. Format: ADME, organism-based. Also noted: dose 10 mg/kg, route oral. The following applies: in vivo.
The next data set deals with Mus musculus. Put plainly: Antiarthritic activity in C57BL/6 mouse assessed as inhibition of T-independent type 2 antigen-induced IgG3 antibody titer production administered qd for 7 days by ELISA. It counts as functional, organism-based. To be noted: C57BL6. The method in brief:
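Female C57BL/6 mice, 8–10 weeks old, immunized ip with NP(109)-Ficoll (TI-2 antigen). Compound or vehicle given po daily for 7 days, starting 1 day before immunization. Serum was collected 6 days after immunization, and NP-specific IgM and IgG3 titers were measured by ELISA.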
A general note: In an ELISA, binding on a coated surface is turned into a signal by an enzyme label.

Data set [8] concerns the target RAC-alpha serine/threonine-protein kinase (Homo sapiens) (UniProt P31749). Description: Inhibition of AKT1 relative to control. To be noted: concentration not given here.
In data set [9] the target is Cytoplasmic tyrosine-protein kinase BMX (Homo sapiens) (UniProt P51813). Put plainly: Inhibition of BMX relative to control. To be noted: concentration not given here.
Data set [10] concerns the target Vascular endothelial growth factor receptor 3 (Homo sapiens) (UniProt P35916). Description: Inhibition of FLT4 relative to control. The following applies: concentration not given here.
The target of data set [11] is Glycogen synthase kinase-3 alpha (Homo sapiens) (UniProt P49840). Put plainly: Inhibition of GSK3A relative to control. To be noted: concentration not given here.
Data set [12] deals with Glycogen synthase kinase-3 beta (Homo sapiens) (UniProt P49841). Description: Inhibition of GSK3B relative to control. The following applies: concentration not given here.
Glycogen synthase kinase-3 beta (Homo sapiens), sequence (P49841 whole entry, looked up): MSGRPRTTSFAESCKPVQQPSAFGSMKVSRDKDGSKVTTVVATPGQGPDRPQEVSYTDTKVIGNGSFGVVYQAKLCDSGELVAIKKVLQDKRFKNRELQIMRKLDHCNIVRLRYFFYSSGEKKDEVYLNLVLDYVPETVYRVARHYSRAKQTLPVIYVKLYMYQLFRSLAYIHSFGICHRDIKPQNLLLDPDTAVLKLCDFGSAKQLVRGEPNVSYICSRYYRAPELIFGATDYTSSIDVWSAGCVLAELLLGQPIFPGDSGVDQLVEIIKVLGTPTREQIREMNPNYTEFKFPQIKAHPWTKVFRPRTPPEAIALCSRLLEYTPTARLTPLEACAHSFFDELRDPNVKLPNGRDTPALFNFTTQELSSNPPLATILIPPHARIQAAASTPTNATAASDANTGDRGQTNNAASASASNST
The target of data set [13] is T1, Tyrosine-protein kinase Lck. Put plainly: Inhibition of LCK relative to control. The following applies: concentration not given here.
Target sequence in this assay (P06239 2-509 limits assumed): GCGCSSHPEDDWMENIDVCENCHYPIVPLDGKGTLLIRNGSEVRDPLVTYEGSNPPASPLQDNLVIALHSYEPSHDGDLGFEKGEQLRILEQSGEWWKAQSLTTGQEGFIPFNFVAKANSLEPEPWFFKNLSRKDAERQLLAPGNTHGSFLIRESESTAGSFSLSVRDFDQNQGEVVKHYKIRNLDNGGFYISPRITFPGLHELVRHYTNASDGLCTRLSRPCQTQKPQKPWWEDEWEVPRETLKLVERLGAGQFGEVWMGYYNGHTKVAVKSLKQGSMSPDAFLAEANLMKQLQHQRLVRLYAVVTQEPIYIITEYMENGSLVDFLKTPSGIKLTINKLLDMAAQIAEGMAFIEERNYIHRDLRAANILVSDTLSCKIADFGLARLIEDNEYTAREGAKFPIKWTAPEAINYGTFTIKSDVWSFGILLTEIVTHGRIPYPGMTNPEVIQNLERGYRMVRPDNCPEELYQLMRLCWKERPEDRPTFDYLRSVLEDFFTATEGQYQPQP
Data set [14] has as its target Serine/threonine-protein kinase MARK1 (Homo sapiens) (UniProt Q9P0L2). Description: Inhibition of MARK1 relative to control. The following applies: concentration not given here.
Data set [15] has as its target Phosphatidylinositol 4-phosphate 3-kinase C2 domain-containing subunit alpha (Homo sapiens) (UniProt O00443). Put plainly: Inhibition of PI3K-C2 alpha relative to control. The following applies: concentration not given here.
The target of data set [16] is RAF proto-oncogene serine/threonine-protein kinase (Homo sapiens) (UniProt P04049). Description: Inhibition of RAF1 relative to control. The following applies: concentration not given here.
RAF proto-oncogene serine/threonine-protein kinase (Homo sapiens), sequence (P04049 whole entry): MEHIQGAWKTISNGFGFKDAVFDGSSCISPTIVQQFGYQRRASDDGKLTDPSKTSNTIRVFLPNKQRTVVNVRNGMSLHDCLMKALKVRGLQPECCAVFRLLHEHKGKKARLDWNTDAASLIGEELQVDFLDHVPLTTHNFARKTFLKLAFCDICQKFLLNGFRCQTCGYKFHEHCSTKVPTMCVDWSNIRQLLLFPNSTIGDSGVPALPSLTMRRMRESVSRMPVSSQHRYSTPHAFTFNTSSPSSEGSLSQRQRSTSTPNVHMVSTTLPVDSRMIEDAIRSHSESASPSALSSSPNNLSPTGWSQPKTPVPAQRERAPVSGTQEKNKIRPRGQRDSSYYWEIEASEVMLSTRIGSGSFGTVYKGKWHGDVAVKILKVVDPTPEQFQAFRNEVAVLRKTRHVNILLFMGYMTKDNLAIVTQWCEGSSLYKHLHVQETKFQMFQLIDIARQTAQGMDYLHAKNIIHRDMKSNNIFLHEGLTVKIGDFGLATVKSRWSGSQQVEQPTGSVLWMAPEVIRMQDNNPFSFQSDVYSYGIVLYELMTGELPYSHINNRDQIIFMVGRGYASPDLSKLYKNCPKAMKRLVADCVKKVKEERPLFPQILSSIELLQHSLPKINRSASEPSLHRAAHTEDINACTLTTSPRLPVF
The target in data set [17] is Proto-oncogene tyrosine-protein kinase Src (Homo sapiens, UniProt P12931). Put plainly: Inhibition of SRC relative to control. The following applies: concentration not given here.
Proto-oncogene tyrosine-protein kinase Src, sequence (P12931 2-536 limits assumed): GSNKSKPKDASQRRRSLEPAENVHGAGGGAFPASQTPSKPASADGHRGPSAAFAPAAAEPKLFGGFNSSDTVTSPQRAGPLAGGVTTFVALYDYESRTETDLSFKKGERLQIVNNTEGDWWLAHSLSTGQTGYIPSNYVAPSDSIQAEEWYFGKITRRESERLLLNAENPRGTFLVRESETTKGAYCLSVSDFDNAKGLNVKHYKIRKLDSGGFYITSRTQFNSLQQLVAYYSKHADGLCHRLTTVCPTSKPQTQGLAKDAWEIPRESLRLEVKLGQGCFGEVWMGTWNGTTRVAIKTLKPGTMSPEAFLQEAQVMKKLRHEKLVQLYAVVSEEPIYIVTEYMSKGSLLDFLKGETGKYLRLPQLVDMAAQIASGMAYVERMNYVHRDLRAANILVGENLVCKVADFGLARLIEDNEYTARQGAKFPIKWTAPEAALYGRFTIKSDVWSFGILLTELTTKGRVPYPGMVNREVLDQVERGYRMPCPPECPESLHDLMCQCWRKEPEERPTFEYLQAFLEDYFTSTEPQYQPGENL
In data set [18] the target is Serine/threonine-protein kinase TBK1 (Homo sapiens) (UniProt Q9UHD2). Put plainly: Inhibition of TBK1 relative to control. To be noted: concentration not given here.

Phosphatidylinositol 4-phosphate 3-kinase C2 domain-containing subunit alpha (Homo sapiens), sequence (O00443 whole entry, the tested form may be a part): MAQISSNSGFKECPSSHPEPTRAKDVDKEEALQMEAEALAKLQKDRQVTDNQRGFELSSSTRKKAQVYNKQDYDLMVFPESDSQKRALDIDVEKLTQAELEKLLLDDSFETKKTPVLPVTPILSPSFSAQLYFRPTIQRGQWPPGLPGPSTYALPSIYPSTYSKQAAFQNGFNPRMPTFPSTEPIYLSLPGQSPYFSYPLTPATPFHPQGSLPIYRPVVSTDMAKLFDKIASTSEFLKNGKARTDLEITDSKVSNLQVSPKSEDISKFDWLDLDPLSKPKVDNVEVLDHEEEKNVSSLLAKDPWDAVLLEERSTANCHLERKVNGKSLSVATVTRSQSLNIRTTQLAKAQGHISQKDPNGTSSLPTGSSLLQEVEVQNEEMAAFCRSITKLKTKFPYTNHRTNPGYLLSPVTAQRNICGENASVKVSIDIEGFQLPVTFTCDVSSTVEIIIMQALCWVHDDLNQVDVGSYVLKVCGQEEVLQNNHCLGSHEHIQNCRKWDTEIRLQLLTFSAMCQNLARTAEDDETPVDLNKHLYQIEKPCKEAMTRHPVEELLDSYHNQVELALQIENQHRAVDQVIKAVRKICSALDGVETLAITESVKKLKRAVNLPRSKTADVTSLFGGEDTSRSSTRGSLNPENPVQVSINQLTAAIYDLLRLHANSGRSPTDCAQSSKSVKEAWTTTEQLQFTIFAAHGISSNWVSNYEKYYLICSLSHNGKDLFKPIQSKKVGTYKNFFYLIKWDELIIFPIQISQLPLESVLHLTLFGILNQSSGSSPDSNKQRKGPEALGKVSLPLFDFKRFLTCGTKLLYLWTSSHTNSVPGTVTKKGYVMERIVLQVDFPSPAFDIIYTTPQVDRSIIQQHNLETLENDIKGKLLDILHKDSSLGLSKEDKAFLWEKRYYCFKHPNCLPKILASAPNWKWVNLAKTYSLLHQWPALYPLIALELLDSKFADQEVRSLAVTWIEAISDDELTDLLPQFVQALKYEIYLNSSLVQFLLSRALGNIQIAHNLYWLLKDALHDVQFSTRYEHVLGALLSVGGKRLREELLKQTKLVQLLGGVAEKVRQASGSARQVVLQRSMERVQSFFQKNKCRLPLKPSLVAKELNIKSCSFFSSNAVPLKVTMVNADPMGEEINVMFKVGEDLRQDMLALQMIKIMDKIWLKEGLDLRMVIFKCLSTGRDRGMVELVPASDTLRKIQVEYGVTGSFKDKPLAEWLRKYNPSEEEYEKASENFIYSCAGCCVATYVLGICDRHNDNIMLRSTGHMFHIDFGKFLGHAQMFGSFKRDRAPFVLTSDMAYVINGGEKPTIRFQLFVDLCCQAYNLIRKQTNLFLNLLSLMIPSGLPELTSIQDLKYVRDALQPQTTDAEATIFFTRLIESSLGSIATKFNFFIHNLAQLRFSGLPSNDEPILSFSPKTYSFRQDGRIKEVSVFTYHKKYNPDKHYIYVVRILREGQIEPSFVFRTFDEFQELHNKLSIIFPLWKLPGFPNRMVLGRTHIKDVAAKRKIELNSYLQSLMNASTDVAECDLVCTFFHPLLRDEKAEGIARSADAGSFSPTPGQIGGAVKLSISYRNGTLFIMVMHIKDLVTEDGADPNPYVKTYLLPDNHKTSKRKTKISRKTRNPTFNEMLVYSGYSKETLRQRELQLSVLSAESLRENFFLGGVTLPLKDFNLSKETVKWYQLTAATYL
Serine/threonine-protein kinase MARK1 (Homo sapiens), sequence (Q9P0L2 whole entry, looked up, the tested form may be a part): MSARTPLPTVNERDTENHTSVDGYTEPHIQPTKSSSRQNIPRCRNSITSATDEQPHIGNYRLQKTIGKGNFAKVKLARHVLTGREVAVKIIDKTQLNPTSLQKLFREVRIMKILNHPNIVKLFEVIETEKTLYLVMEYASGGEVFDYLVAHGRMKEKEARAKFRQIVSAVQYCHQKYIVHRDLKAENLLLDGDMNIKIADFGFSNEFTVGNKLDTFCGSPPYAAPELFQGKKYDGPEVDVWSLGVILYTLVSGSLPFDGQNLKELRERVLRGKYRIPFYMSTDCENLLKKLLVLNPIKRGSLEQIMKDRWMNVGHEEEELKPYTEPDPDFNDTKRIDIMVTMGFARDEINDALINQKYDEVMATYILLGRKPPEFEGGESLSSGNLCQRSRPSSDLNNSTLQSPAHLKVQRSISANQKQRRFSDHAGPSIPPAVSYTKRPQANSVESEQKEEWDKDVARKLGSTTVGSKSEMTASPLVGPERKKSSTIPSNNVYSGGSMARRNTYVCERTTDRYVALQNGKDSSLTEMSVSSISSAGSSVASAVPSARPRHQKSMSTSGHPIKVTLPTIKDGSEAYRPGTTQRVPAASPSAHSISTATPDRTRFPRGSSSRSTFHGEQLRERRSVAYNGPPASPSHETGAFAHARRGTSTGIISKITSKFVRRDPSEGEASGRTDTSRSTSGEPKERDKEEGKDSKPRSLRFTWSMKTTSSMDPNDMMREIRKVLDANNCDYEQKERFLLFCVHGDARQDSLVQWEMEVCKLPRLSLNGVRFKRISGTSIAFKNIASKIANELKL
RAC-alpha serine/threonine-protein kinase (Homo sapiens), sequence (P31749 whole entry): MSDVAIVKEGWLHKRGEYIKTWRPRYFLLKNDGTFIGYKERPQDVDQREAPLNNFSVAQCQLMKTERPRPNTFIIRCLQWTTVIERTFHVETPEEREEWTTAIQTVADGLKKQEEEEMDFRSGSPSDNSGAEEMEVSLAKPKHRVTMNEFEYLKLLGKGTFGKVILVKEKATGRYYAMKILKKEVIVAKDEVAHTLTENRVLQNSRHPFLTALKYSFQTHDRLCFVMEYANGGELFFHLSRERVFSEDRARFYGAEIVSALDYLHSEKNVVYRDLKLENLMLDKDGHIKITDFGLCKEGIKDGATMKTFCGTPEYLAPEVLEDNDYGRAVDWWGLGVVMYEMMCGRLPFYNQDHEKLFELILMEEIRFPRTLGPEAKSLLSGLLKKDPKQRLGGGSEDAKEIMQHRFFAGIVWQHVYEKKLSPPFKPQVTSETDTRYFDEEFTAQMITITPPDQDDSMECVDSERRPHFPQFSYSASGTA

On to `Cc1ccccc1Nc1nc2cc(F)c(N(C)C(=O)/C=C/CN(C)C)cc2n2cncc12`, for which the results for the IC50 in [1] and in data set [2] were 3.41 nM and 755 nM, respectively. The AUC(0-inf) – broadly, the area under the concentration-time curve extrapolated to infinity – in data set [3] came to 510 ng·h/mL. Besides, the clearance (in general, the rate of elimination divided by the concentration) in data set [4] was determined as 63 mL/min/kg. Further, the Vd in data set [5] came out at 6.2 L/kg. Besides, the Tmax – broadly, the time at which the peak concentration occurs – in data set [6] is 3 h. Besides, the Cmax (in general, the peak of the concentration-time curve) in data set [7] is 220 ng/mL. Also, the inhibition (usually the change of the read-out against control, counted positive when it falls) was “Dose-dependent effect” with Mus musculus; 4% in data set [8]; 100% in [9]; 6% in data set [10]; 8% in data set [11]; 6% in data set [12]. Also, the inhibition in data set [13] was 25%; in [14], 8%; in data set [15] it was 0%; in data set [16], 9%; in data set [17] it was 43%; in [18], -5%.
